Compound activity as filed in PubChem BioAssay.
Sampled rows, rich in hits. Any-hit rate of the full collection: about 3.5%.
RGS4 pot: RGS4 potentiation or activation; 0.92% of 310,000 active; B-score at 10 µM; HEK293 M3R/inducible RGS4, carbachol calcium flux Fluo4; stronger effect = lower value;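 active means B-score of the integrated calcium signal more than 4 SD below the library mean, with starting fluorescence not abnormally high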;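 further: negative B-score means reduced calcium response which marks RGS4 activation or potentiation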
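test system = HEK293 cells with stable M3R and inducible RGS4 | schedule = recording 10 s baseline at 1 Hz, 100 s post-agonist | technique = Fluo4-AM (2 µM) calcium-flux fluorescence, kinetic read | measure = Agonist-evoked peak-minus-minimum fluorescence over baseline, integrated ratio, B score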
MrgX1 agonist: human MrgX1 receptor agonism, primary screen; Q96LB2; B-score at 10 µM; AID 588627; MrgX1-HEK293 cells, Fluo-4 calcium fluorescence, agonist mode; stronger effect = higher value; 0.44% of 310,000 active;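 active means calcium response B-score plate-corrected fluorescence ratio at least 3 library SD, with starting fluorescence B-score inside 5 SD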
Target sequence (Q96LB2 whole entry, looked up): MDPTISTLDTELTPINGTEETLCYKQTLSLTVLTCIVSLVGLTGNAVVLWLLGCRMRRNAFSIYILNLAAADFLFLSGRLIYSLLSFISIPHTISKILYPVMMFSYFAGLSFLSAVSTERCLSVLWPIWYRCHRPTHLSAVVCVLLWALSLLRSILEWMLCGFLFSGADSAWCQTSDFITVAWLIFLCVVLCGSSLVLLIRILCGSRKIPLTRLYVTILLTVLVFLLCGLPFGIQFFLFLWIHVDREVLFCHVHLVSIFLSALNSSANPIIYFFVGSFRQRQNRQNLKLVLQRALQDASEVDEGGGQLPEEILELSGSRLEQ
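System – MrgX1-expressing HEK293 cells · Incubation – cells plated overnight, dye loaded 0.5 h 37 °C, 0.5 h room temperature · Technique – kinetic Fluo-4 NW fluorescence of intracellular calcium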
RGS4 block: human RGS4 inhibition; P49798; B-score at 10 µM; HEK293 M3R/RGS4 inducible, Fluo-4 calcium flux; stronger effect = higher value; triggered by carbachol at its EC20; AID 463165; 0.45% of 310,000 active;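 active means B-score, a plate-corrected calcium signal, over three deviations above library mean, with baseline fluorescence within five deviations of library mean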;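 further: RGS4 expression induced by doxycycline in cells with stable M3 receptor; B-score is computed from the integrated fluorescence ratio over baseline after carbachol; higher B-score means a larger calcium signal and so more RGS4 inhibition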
Target sequence (P49798 whole entry, looked up): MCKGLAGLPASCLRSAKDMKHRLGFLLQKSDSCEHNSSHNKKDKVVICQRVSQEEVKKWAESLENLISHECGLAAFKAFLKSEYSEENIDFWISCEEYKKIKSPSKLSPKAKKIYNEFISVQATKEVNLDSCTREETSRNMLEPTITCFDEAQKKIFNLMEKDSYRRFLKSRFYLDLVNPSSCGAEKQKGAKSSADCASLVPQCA
MrgX1 allo act: allosterically activates human MrgX1 receptor signaling | Q96LB2 | 0.63% of 310,000 active | MrgX1-HEK293, Fluo-4 calcium flux, FDSS; stronger effect = higher value | B-score at 10 µM;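 active means plate-corrected calcium response at least 3 library SD above typical, normal starting fluorescence, not activating the receptor alone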;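 further: compound read alongside a low EC10 to EC30 dose of BAM8-22 agonist; peak minus trough fluorescence over baseline measured at the second addition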
MrgX1 antag: human MrgX1 receptor antagonism, primary screen | 1.3% of 310,000 active | AID 588676 | B-score at 10 µM | MRGX1-HEK293 calcium flux, Fluo-4, BAM8-22 antagonism; stronger effect = lower value;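 active means calcium-response B-score plate-corrected more than 3 library SD below zero, starting fluorescence within 5 deviations, no agonist response on first addition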;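 further: peak minus trough fluorescence over baseline after final BAM8-22 challenge near maximal dose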
MrgX1 PAM conf: confirmation of human MrgX1 receptor positive allosteric modulators; shares compounds with MrgX1 allo act; MrgX1-HEK293, Fluo-4 calcium fluorescence, FDSS; activation (ratio percentage), % at 10 µM; 13% of 1,200 active; AID 602413;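 active means ratio at least 3 SD above the weak peptide control, stable starting fluorescence, no direct agonism earlier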;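 further: compound followed by low BAM8-22 agonist challenge near EC20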
HEK293 Ca flux: activity in parental HEK293 cells lacking MrgX1 | fluorescence ratio F(max-min)/F0 at 10 µM | shares compounds with MrgX1 antag | Fluo-4 calcium fluorescence, FDSS | 2% of 4,000 active;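 active means duplicate-averaged calcium fluorescence ratio at least three times the standard deviation of buffer wells, a nonspecific response in parental cells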
HEK293 Ca counter: activity in parental HEK293 cells without MrgX1 | shares compounds with MrgX1 antag | parental HEK293 calcium flux, Fluo-4 fluorescence ratio; stronger effect = higher value | fluorescence ratio F(max-min)/F0 at 10 µM | 0.4% of 4,000 active | AID 624114;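 active means calcium fluorescence ratio, averaged over duplicates, at least 3 SD of the buffer-well ratio, meaning a nonspecific response in receptor-free cells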;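 further: untransfected parental HEK293 lacking MrgX1 used as counterscreen for MrgX1 allosteric activators; fluorescence change taken during the second addition on a kinetic imager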
HEK293 Ca cntr2: MrgX1 activator counter-screen hit in parental HEK293 cells; shares compounds with MrgX1 antag; Fluo-4 calcium fluorescence (FDSS); stronger effect = higher value; fluorescence ratio F(max-min)/F0 at 10 µM; 8.7% of 4,000 active;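 active means calcium fluorescence ratio at least three times the spread of buffer wells, meaning a non-specific response in parental cells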
Numbers stand for hits; - = inactive; . = not tested or not shown.

SMILES	RGS4 pot	MrgX1 agonist	RGS4 block	MrgX1 allo act	MrgX1 antag	MrgX1 PAM conf	HEK293 Ca flux	HEK293 Ca counter	HEK293 Ca cntr2
Cc1ccn2c(=O)c(C(=O)NC3CCCCC3C)c(O)nc2c1 (configuration not stated)	-	-	-	9.3	-	-	-	-	-
Cc1cccc(C)c1NC(=O)CN(C)C(=O)c1cccc(S(=O)(=O)N2CCN(c3ccc(F)cc3)CC2)c1	-	-	-	9	-	-	-	-	-
CCCC(CCC)C(=O)Oc1cc(C)[nH]c(=O)c1[N+](=O)[O-]	-	-	-	-	-	.	.	.	.
Nc1nc(SCC(=O)Nc2ccc(Cl)cn2)n[nH]1	-	-	-	-	-	.	.	.	.
CCC(C)(C)n1nnnc1C(c1ccccc1)N1CCN(Cc2ccccc2)CC1 (configuration not stated)	-	-	-	-	-	.	.	.	.
O=C(c1ccc(N2CCN(C(=O)c3ccccc3Br)CC2)cc1)c1cccc(F)c1	-	-	-	-	-	.	.	.	.
Cc1cccc(-n2cnc3cc(C(=O)N4CCc5ccccc54)ccc32)c1	-	-	-	7.5	-	-	-	-	-
CC(=O)c1nnn(-c2nc(N)nc(N(c3ccccc3)c3ccccc3)n2)c1C	-	-	-	13	-	16%	-	-	-
Cc1cccc(-c2csc(N)c2C(=O)OC(C)C)c1	-	-	-	8.14	-	-	-	-	-
COC(=O)c1cc(C(=O)OC)n(Cc2ccc(F)cc2)n1	-	-	-	-	-	.	.	.	.
Cc1sc2ncnc(NCC(O)c3ccccc3)c2c1C (configuration not stated)	-	-	-	-	-	.	.	.	.
CN1C(=O)CC(N2CCC(C(N)=O)CC2)C1=O (configuration not stated)	-	-	-	-	-	.	.	.	.
CCOC(=O)c1c(-c2ccc(OC)cc2)csc1NC(=O)C1CCCO1 (configuration not stated)	-	-	-	24	-	-	-	-	-
COc1ccccc1NC(=O)c1ccc(NS(=O)(=O)c2ccc(F)c(F)c2F)cc1	-	-	-	36	-	28%	-	-	-
CC1CCCC(C)N1C(=O)COc1ccc([N+](=O)[O-])cc1Cl (configuration not stated)	-	-	-	-	-	.	.	.	.
COc1ccccc1OCC(=O)NCCS(=O)(=O)N1CCN(c2ccc(F)cc2)CC1	-	-	-	-	-	.	.	.	.
c1ccc(-c2nc3nc4ccccc4nc3n2CC2CCCO2)cc1 (configuration not stated)	-	-	-	7	-	-	-	-	-
COc1cc(/C=C2\SC(=S)N(Nc3ccccc3)C2=O)ccc1O	-	-	-	-	-	.	.	.	.
O=C(CC1NC(=O)NC1=O)Nc1ccc(Cl)cc1 (configuration not stated)	-	-	-	-	-	.	.	.	.
CN(c1ccc(C(=O)Nc2ccc(Cl)cn2)cc1)S(=O)(=O)c1ccccc1	-	-	-	9.73	-	-	-	-	-
CCc1cccc(CC)c1NC(=S)Nc1cccc(Cl)c1Cl	-	-	-	25	-	-	-	-	-
COCc1cc(SC2CCCCC2)nc(C)n1	-	-	-	15	-	-	-	-	-
Cc1cccc2cc(CN(C(=O)c3cnccn3)C3CCCCC3)c(Cl)nc12	-	-	-	20.3	-	-	-	-	-
CCOC(=O)CN1C(=O)N[C@@H](c2cccc(F)c2)C(C(=O)OC)=C1C	-	-	-	-	-	.	.	.	.
COc1cccc(CSc2nc(N)cc(N)n2)c1	-	-	-	-	-	.	.	.	.
SMILES	RGS4 pot	MrgX1 agonist	RGS4 block	MrgX1 allo act	MrgX1 antag	MrgX1 PAM conf	HEK293 Ca flux	HEK293 Ca counter	HEK293 Ca cntr2
Cc1ccccc1Nc1ncnc2c1cnn2-c1ccccc1	-	-	-	11	-	-	-	-	-
Cc1ccsc1/C=C(\C#N)C(=O)NCCCN1CCOCC1	-	-	-	24	-	-	-	-	-
COc1cc(/C=C(/C#N)C(=O)NCc2ccccc2)cc(OC)c1OC	-	-	-	36	-	-	-	-	-
O=C(CN1CCN(C(c2ccccc2)c2ccccc2)CC1)N1CCN(c2ccccc2)CC1	-	-	-	-	-	.	.	.	.
CCN(CC)C(=O)C1CC(=O)OC12CCCCC2 (configuration not stated)	-	-	-	-	-	.	.	.	.
CC(=O)N1CCSc2ccc(S(=O)(=O)NCCc3cccc(C)c3)cc21	-	-	-	-	-	.	.	.	.
CC(=O)N(C)c1ccc(OCC(O)Cn2c(C)nc3ccccc32)cc1 (configuration not stated)	-	-	-	-	-	.	.	.	.
Cc1sc(/C=C2\C(=O)ON=C2c2ccccc2)cc1Br	-	-	-	-	-	.	.	.	.
CC1CCCCC1NC(=O)c1cccc(S(=O)(=O)N2CCN(C)CC2)c1 (configuration not stated)	-	-	-	-	-	.	.	.	.
O=c1c2ccccc2nc(COc2ccccc2)n1/N=C/c1c[nH]c2ccccc12	-	-	-	-	-	.	.	.	.
CN(C)CCN(Cc1ccccc1)S(=O)(=O)c1ccc(-c2ccc(=O)[nH]n2)s1	-	-	-	6.6	-	-	-	-	-
COc1ccc(CN2C3CCCC2CC(NC(=O)Nc2ccccc2)C3)cc1 (configuration not stated)	-	-	-	-	-	.	.	.	.
CC(CCc1ccccc1)NC(=S)NC(=O)c1ccco1 (configuration not stated)	-	-	-	14.2	-	-	-	-	-
O=C(Nc1cccc(Cl)c1)c1cc(-c2ccco2)on1	-	-	-	8	-	-	-	-	-
CCN(C(=O)c1c(N)cnn1C)c1ccccc1	-	-	-	10	-	-	-	-	-
O=C(Nc1ccc(F)cc1)C1C2CCC3C(CCC21)C3(Cl)Cl (configuration not stated)	-	-	-	9.4	-	-	-	-	-
COCc1ccc(CN2CCC(N3CCC(C(=O)N4CCCC4)CC3)CC2)o1	-	-	-	8.9	-	-	-	-	-
C/C(=N\NC(=O)c1ccc(O)cc1)c1cccc(NC(=O)c2ccccc2C)c1	-	-	-	-	-	.	.	.	.
CC1(c2nnc(-c3ccc(Cl)cc3)o2)CC(c2cccnc2)=NO1 (configuration not stated)	-	-	-	-	-	.	.	.	.
COC(=O)C1Cc2ccccc2CN1C(=O)CCl (configuration not stated)	-	-	-	8.14	-	-	-	-	-
COc1ccc(NC(=S)N(CCN2CCCCC2)Cc2ccco2)cc1	-	-	-	10.3	-	-	-	-	-
Cc1ccc(Nc2cc(C)c3ccc(O)cc3n2)cc1C	-	-	-	10.2	-	-	-	-	-
COCc1cc(Sc2ccc(Br)cc2)nc(-c2ccccc2)n1	-	-	-	8.9	-	-	-	-	-
